Molecules are shown by their SMILES. pIC50, pKi: −log10 of the molar value.

The nature of series [1]: % bound in plasma. Type of series: ADME, cell-free. As to conditions: read-out: PPB.
Series [2] has as its target T1, 5-hydroxytryptamine receptor 6 (Homo sapiens, UniProt P50406). The experiment in a line: Displacement of [3H]-LSD from cloned human 5-HT6 receptor expressed in human HeLa cells. Type of series: cell-based. In short, it runs like this: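 Radioligand displacement of [³H]-LSD from cloned human 5-HT6 receptors stably expressed in HeLa cells; compounds tested as HCl salts; Ki values determined in triplicate.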
For orientation: Displacement assays read how much labelled ligand stays bound in the presence of the test substance.

The target in series [3] is T1, 5-hydroxytryptamine receptor 6. The series can be described thus: Antagonist activity at cloned human 5-HT6 receptor expressed in human HeLa cells assessed as inhibition of 5HT-induced cyclic AMP formation. Type of series: functional, cell-based.

T1 sequence (P50406 whole entry): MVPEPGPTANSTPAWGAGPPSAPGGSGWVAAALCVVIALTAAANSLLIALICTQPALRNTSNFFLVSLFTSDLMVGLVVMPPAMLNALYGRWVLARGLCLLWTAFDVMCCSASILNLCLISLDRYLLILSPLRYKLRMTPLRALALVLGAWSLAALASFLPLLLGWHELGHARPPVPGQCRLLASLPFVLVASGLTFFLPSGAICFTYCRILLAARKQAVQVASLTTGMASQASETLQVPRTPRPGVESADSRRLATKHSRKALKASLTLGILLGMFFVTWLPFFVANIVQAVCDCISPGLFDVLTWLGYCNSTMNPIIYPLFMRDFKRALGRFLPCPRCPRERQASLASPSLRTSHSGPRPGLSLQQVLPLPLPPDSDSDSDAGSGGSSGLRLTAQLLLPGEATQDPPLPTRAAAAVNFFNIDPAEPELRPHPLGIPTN

The pKi is −log10 of the Ki, conventionally taken in molar units. A low value points to a high Ki. In the case of `CCN(CC)CCC(=O)Nc1ccc2c(S(=O)(=O)c3cccc4ccccc34)n[nH]c2c1`, in series [1], the fraction unbound was over 0.2. For the same compound, in series [2], the pKi is 7.19.
In general, pIC50 refers to −log10 of the IC50, conventionally taken in molar units. Take `COc1ccc(S(=O)(=O)c2n[nH]c3ccc(NC4CCNCC4)cc23)cc1`: the pIC50 in series [3] was 6.90. Further, the fraction unbound in series [1] was over 0.2. Moreover, the pKi in series [2] was 8.01.
As for `CCN(CC)CCC(=O)Nc1cccc2c(S(=O)(=O)c3cccc4ccccc34)n[nH]c12`, the pIC50 in series [3] was 6.86. Besides, the fraction unbound in series [1] was over 0.2. Further, the pKi in series [2] is 7.57.
With `CN(C)CCNC(=O)c1ccc2[nH]nc(S(=O)(=O)c3cccc4ccccc34)c2c1`, the pIC50 in series [3] was 6.99. The fraction unbound in series [1] is over 0.2. The negative-log Ki (pKi) in series [2] is 8.54.
The like results for `O=S(=O)(c1cccc2ccccc12)c1n[nH]c2cccc(NCC3CCNCC3)c12` were, in that order, 7.68, over 0.2 and 8.02.
Take `O=C(CCN1CCCCC1)Nc1cccc2c(S(=O)(=O)c3cccc4ccccc34)n[nH]c12`: in series [1], the fraction unbound is over 0.2. This compound also had a pKi in series [2] of 7.62.
Consider `O=S(=O)(c1ccc(C(F)(F)F)cc1)c1n[nH]c2ccc(NC3CCNCC3)cc12`, for which the pIC50 in series [3] is 7.57. For the same compound, the fraction unbound in series [1] is over 0.2. The same compound had a pKi in series [2] of 8.82.
On to `O=S(=O)(c1cccc2ccccc12)c1n[nH]c2cccc(NC3CCCNC3)c12` (stereo not drawn), for which the pIC50 in series [3] was 7.06. Moreover, the fraction unbound in series [1] is over 0.2. The negative-log Ki (pKi) in series [2] was 8.38.
For the compound `O=S(=O)(c1cccc2ccccc12)c1n[nH]c2cc(NC3CCNCC3)ccc12`, the fraction unbound in series [1] was over 0.2. Further, in series [2], the negative logarithm of the Ki (pKi) is 7.28.
The like results for `O=S(=O)(c1cccc2ccccc12)c1n[nH]c2c(NC3CCCNC3)cccc12` (stereo not drawn) were, in that order, over 0.2 and 7.18.
The like results for `O=C(Nc1cccc2c(S(=O)(=O)c3cccc4ccccc34)n[nH]c12)C1CCNCC1` were, in that order, over 0.2 and 7.55.
The like results for `O=S(=O)(c1cccc2ccccc12)c1n[nH]c2cc(NCC3CCNCC3)ccc12` were, in that order, over 0.2 and 7.36.
Regarding `O=S(=O)(c1cccc(F)c1)c1n[nH]c2ccc(NC3CCNCC3)cc12`, the negative logarithm of the IC50 (pIC50) in series [3] was 7.03. The fraction unbound in series [1] was over 0.2. In addition, the pKi in series [2] is 8.17.
For `O=S(=O)(c1cccc2ccccc12)c1n[nH]c2cc(NC3CCCNC3)ccc12` (stereo not drawn), in series [1], the fraction unbound is over 0.2. Moreover, the negative-log Ki (pKi) in series [2] was 7.24.
In the case of `O=S(=O)(c1ccc(Cl)cc1)c1n[nH]c2ccc(NC3CCNCC3)cc12`, the pIC50 in series [3] was 7.36. Also, in series [1], the fraction unbound was over 0.2. The compound also had a negative-log Ki (pKi) in series [2] of 8.64.
The like results for `O=S(=O)(c1ccccc1)c1n[nH]c2ccc(NC3CCNCC3)cc12` were, in that order, 6.90, over 0.2 and 8.51.
For the compound `O=S(=O)(c1ccc(F)cc1)c1n[nH]c2ccc(NC3CCNCC3)cc12`, the pIC50 in series [3] is 6.93. The fraction unbound in series [1] was over 0.2. In addition, the pKi in series [2] is 8.20.
As to `O=S(=O)(c1cccc2ccccc12)c1n[nH]c2ccc(CN3CCNCC3)cc12`, in series [3], the pIC50 was 7.72. The fraction unbound in series [1] was over 0.2. Further, the pKi in series [2] is 9.62.
On to `CN(C)CCC(=O)Nc1ccc2c(S(=O)(=O)c3cccc4ccccc34)n[nH]c2c1`, for which the fraction unbound in series [1] is over 0.2. Besides, the negative-log Ki (pKi) in series [2] was 7.36.
Turning to `O=S(=O)(c1cccc2ccccc12)c1n[nH]c2ccc(NC3CCCNC3)cc12` (stereo not drawn), the negative logarithm of the IC50 (pIC50) in series [3] is 7.02. Also, the fraction unbound in series [1] was over 0.2. The pKi in series [2] was 8.77.
The matching figures for `NCCC(=O)Nc1ccc2c(S(=O)(=O)c3cccc4ccccc34)n[nH]c2c1`: 6.34, over 0.2 and 7.62.
Consider `NCCNCc1ccc2[nH]nc(S(=O)(=O)c3cccc4ccccc34)c2c1`, for which the negative logarithm of the IC50 (pIC50) in series [3] was 6.81. Further, in series [1], the fraction unbound was over 0.2. In series [2], this compound gave a pKi of 7.92.
For the compound `NCCC(=O)Nc1cccc2c(S(=O)(=O)c3cccc4ccccc34)n[nH]c12`, the fraction unbound in series [1] was over 0.2. In series [2], the pKi is 8.47.
`O=S(=O)(c1cccc2ccccc12)c1n[nH]c2cccc(NC3CCNCC3)c12`: in series [3], the negative logarithm of the IC50 (pIC50) is 7.25. For the same compound, the fraction unbound in series [1] was over 0.2. Besides, the pKi in series [2] was 8.55.
Consider `NCCNc1ccc2c(S(=O)(=O)c3cccc4ccccc34)n[nH]c2c1`, for which, in series [3], the negative-log IC50 (pIC50) was 7.06. In series [1], the fraction unbound is over 0.2. In series [2], this compound gave a pKi of 7.77.
The like results for `O=S(=O)(c1cccc2ccccc12)c1n[nH]c2c(NCC3CCNCC3)cccc12` were, in that order, 7.06, over 0.2 and 7.77.
With `O=C(NCCN1CCCCC1)c1ccc2[nH]nc(S(=O)(=O)c3cccc4ccccc34)c2c1`, the fraction unbound in series [1] is over 0.2. The compound also gave a pKi in series [2] of 6.97.
Take `O=C(CCN1CCCCC1)Nc1ccc2c(S(=O)(=O)c3cccc4ccccc34)n[nH]c2c1`: the negative-log IC50 (pIC50) in series [3] is 7.05. Moreover, the fraction unbound in series [1] is over 0.2. Moreover, the pKi in series [2] was 7.92.
The like results for `Cc1cccc(S(=O)(=O)c2n[nH]c3ccc(NC4CCNCC4)cc23)c1` were, in that order, 7.72, over 0.2 and 9.10.
For `O=C(Nc1ccc2c(S(=O)(=O)c3cccc4ccccc34)n[nH]c2c1)C1CCNCC1`, the fraction unbound in series [1] was over 0.2. This compound also gave a negative logarithm of the Ki (pKi) in series [2] of 7.51.
For `CC(C)[C@H](N)CNc1ccc2[nH]nc(S(=O)(=O)c3cccc4ccccc34)c2c1`, the fraction unbound in series [1] is over 0.2.
Turning to `NCCNc1ccc2[nH]nc(S(=O)(=O)c3cccc4ccccc34)c2c1`, the pIC50 in series [3] is 7.89. Also, the fraction unbound in series [1] was over 0.2. The compound also had a negative-log Ki (pKi) in series [2] of 8.17.
Take `O=S(=O)(c1cccc2ccccc12)c1n[nH]c2c(NC3CCNCC3)cccc12`: the fraction unbound in series [1] was over 0.2. For the same compound, in series [2], the pKi was 7.52.
As for `CC(N)CNc1ccc2[nH]nc(S(=O)(=O)c3cccc4ccccc34)c2c1` (stereo not drawn), the pIC50 in series [3] is 7.52. For the same compound, the fraction unbound in series [1] was over 0.2. Moreover, the pKi in series [2] was 8.85.
Regarding `O=C(Nc1cccc2c(S(=O)(=O)c3cccc4ccccc34)n[nH]c12)C1CCCNC1` (stereo not drawn), the pIC50 in series [3] was 7.32. In series [1], the fraction unbound is over 0.2. In series [2], this compound showed a negative-log Ki (pKi) of 8.01.
The matching figures for `O=S(=O)(c1cccc2ccccc12)c1n[nH]c2ccc(NCC3CCNCC3)cc12`: 6.76, over 0.2 and 8.46.
The like results for `CN(C)CCC(=O)Nc1cccc2c(S(=O)(=O)c3cccc4ccccc34)n[nH]c12` were, in that order, 6.86, over 0.2 and 8.32.
The like results for `CN(C)CCN(C)Cc1ccc2[nH]nc(S(=O)(=O)c3cccc4ccccc34)c2c1` were, in that order, 7.04, over 0.2 and 7.85.
Take `NCCNc1cccc2c(S(=O)(=O)c3cccc4ccccc34)n[nH]c12`: the pIC50 in series [3] is 7.03. Further, in series [1], the fraction unbound was over 0.2. The same compound gave a pKi in series [2] of 7.77.

These data come from ChEMBL document CHEMBL1641413, “Identification of 3-sulfonylindazole derivatives as potent and selective 5-HT(6) antagonists” (Bioorg Med Chem, 2011).
